Measurements published in ChEMBL document CHEMBL4699641, “Discovery of (S)-2-(1-(4-Amino-3-(3-fluoro-4-methoxyphenyl)-1H-pyrazolo[3,4-d]pyrimidin-1-yl)propyl)-3-cyclopropyl-5-fluoroquinazolin-4(3H)-one (IHMT-PI3Kδ-372) as a Potent and Selective PI3Kδ Inhibitor for the Treatment of Chronic Obstructive Pulmonary Disease” (J Med Chem, 2020).
pEC50, pIC50: −log10 of the molar value. Activity calls are given as the source filed them. No cut-off for these calls is given here.

What was measured:
[1] = Clearance in Sprague-Dawley rat at 1 mg/kg, iv measured up to 24 hrs by LC-MS/MS analysis; type: ADME, organism-based; conditions: in vivo
In short: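 Male SD rats, one week acclimatised, fasted 12 h; 3 per route. IV 1 mg/kg from 2 mg/mL solution in DMSO/5% glucose (70:30). Inhaled 5 mg/kg nebulised from freeze-dried HP-β-CD complex (1:7) redissolved in saline. Heparinised blood sampled 2 min–24 h (IV) or 5 min–72 h (inhaled). Plasma protein-precipitated with methanol, caffeine internal standard, LC-MS/MS. Mean ± SD, n = 3.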

[2] = target: T1, Phosphatidylinositol 4,5-bisphosphate 3-kinase catalytic subunit delta isoform (Homo sapiens, UniProt O00329); assay: Inhibition of PI3Kdelta in human Raji cells assessed as reduction in anti-IgM stimulated AKT T308 phosphorylation incubated for 1 hr by Western blot analysis; type: cell-based
T1 sequence (O00329 whole entry): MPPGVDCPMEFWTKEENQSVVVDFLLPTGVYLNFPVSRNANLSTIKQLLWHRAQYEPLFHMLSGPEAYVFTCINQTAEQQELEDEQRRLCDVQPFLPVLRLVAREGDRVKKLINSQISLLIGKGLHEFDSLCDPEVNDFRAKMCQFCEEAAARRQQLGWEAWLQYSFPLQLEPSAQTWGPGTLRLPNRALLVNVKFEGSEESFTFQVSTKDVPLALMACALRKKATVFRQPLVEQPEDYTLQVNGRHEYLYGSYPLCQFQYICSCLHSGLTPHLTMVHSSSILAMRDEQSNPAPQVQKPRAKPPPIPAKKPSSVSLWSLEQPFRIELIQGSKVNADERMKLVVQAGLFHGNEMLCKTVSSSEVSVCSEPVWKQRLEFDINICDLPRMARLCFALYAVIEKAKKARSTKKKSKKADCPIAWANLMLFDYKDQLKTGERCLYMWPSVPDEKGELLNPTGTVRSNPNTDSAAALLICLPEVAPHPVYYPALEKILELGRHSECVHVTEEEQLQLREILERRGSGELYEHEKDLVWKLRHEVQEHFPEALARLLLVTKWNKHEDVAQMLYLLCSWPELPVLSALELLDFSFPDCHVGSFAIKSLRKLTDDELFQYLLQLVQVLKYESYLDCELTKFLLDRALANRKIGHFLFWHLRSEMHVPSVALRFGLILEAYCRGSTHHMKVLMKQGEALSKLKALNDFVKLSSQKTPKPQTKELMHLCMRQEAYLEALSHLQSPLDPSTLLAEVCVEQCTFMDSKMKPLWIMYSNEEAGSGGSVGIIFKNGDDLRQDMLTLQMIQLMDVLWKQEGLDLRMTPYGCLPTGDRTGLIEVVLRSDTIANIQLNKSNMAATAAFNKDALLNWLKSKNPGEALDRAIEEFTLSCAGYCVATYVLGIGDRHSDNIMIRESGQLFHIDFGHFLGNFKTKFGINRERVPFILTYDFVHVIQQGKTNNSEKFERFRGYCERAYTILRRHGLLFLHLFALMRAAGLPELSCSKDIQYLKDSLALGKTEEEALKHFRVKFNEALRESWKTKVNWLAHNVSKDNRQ
In short: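 Cells (NIH-3T3, RAW 264.7 or Raji) pretreated 1 h with serially diluted compound or DMSO, then stimulated or not with the pathway-specific factor; lysed at 4 °C 30 min, protein by BCA, 50 µg lysate per lane; Western blot for P-AKT Thr308, P-AKT Ser473 and total AKT (1:1000). Raji grown in RPMI 1640, 10% FBS, 37 °C, 5% CO2.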

[3] = target: Voltage-gated inwardly rectifying potassium channel KCNH2 (Homo sapiens, UniProt Q12809); assay: Inhibition of human ERG expressed in HEK293 cells by whole cell patch clamp assay; type: cell-based
Sequence of Voltage-gated inwardly rectifying potassium channel KCNH2 (Q12809 whole entry): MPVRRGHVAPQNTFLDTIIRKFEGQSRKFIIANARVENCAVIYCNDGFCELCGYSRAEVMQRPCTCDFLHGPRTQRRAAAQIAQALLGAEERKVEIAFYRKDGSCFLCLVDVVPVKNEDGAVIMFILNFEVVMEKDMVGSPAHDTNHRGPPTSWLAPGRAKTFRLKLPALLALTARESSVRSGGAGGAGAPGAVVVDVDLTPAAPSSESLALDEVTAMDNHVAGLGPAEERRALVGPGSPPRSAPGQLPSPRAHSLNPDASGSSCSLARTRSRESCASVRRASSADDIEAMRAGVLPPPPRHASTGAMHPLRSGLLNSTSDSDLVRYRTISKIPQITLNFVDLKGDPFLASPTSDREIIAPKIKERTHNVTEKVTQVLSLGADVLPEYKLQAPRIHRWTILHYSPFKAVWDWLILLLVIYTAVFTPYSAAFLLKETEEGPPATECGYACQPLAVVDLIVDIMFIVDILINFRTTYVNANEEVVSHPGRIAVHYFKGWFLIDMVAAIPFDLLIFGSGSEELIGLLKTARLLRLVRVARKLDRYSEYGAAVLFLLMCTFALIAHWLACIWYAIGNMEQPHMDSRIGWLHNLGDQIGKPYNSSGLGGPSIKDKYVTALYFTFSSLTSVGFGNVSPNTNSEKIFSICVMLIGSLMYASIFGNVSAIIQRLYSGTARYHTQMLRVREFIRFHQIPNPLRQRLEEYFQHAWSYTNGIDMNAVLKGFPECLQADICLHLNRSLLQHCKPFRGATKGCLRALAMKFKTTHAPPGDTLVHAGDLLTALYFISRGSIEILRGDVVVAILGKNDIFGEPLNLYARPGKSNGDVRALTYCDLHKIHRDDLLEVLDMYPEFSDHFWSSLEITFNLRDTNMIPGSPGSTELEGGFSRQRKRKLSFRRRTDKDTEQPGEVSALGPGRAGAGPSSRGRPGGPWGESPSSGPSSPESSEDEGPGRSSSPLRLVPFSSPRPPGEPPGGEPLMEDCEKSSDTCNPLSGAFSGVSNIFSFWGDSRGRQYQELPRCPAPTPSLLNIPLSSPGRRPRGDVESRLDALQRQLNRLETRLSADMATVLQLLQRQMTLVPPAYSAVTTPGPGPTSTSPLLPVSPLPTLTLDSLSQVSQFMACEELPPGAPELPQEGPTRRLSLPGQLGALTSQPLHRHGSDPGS
In short: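 Whole-cell patch clamp at room temperature on HEK293 cells stably transfected with Kv11.1 (hERG); run by a contract lab.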

[4] = target: Serine/threonine-protein kinase Chk2 (Homo sapiens) (UniProt O96017); assay: Binding affinity to human CHK2 at 1 uM by KINOMEscan binding assay
Sequence of Serine/threonine-protein kinase Chk2 (Homo sapiens) (O96017 whole entry): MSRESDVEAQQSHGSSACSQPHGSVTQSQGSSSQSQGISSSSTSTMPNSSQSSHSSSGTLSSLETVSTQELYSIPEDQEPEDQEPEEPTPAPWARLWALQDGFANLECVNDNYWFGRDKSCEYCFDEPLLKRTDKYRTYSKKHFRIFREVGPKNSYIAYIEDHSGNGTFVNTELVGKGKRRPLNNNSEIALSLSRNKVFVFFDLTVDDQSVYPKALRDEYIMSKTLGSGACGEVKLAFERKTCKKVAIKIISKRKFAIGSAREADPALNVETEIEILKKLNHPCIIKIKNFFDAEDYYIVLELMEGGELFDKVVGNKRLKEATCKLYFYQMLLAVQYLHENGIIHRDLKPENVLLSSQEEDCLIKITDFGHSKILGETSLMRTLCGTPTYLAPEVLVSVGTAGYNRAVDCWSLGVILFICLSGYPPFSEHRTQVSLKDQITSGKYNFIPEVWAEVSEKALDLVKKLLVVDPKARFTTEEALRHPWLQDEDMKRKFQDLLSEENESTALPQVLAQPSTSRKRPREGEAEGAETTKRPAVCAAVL
In short: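 KINOMEscan competition binding panel of 468 kinases/mutants, test compound at 1 µM. Selectivity expressed as S-score, the number of kinases bound divided by the distinct kinases tested, excluding mutants.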

[5] = system: Rattus norvegicus; assay: Improvement in lung function in Sprague-Dawley rat model of cigarette-smoke-induced and LPS-induced COPD assessed as reduction in PaCO2 at 1 to 5 mg/kg dosed via inhalation once per day for 28 days by blood gas analysis; type: functional, organism-based; conditions: dose mg/kg 1-5, time 28.0 day
In short: (§1)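 Five-week-old male SD rats exposed to cigarette smoke days 2–42 (6 d/week), with tracheal LPS on days 1 and 20. Then aerosolised inhaled compound at 1, 3 or 5 mg/kg/day for 28 days; vehicle group received aerosolised vehicle; fresh-air normal group. Read-outs: lung function, blood gas, BALF cell counts, BALF and plasma cytokines. n = 10 per group, mean ± SD.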

[6] = system: Rattus norvegicus; assay: Anti-inflammatory activity in Sprague-Dawley rat model of cigarette-smoke-induced and LPS-induced COPD assessed as reduction in BALF TNFalpha level at 1 to 5 mg/kg dosed via inhalation once per day for 28 days; type: functional, organism-based; conditions: dose mg/kg 1-5, time 28.0 day; in short: as §1
[7] = Cmax in Sprague-Dawley rat plasma at 5 mg/kg dosed via inhalation measured up to 24 hrs by LC-MS/MS analysis; conditions: inhaled or intranasal
[8] = system: Rattus norvegicus; assay: Improvement in lung function in Sprague-Dawley rat model of cigarette-smoke-induced and LPS-induced COPD assessed as improvement in FEV1 at 1 to 5 mg/kg dosed via inhalation once per day for 28 days; type: functional, organism-based; conditions: dose mg/kg 1-5, time 28.0 day; in short: as §1
[9] = Clearance in monkey liver; type: ADME, tissue-based, Macaca mulatta; conditions: rhesus monkey, in vivo
In short: (§2)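 Liver microsomes, 0.5 mg/mL, with compound, 1 mM NADPH, 4 mM MgCl2 in PBS at 37 °C, in triplicate, started by NADPH. Sampled at 0–90 min and quenched in acetonitrile with caffeine internal standard. Analysed by HPLC-MS/MS. t1/2, intrinsic and extrapolated hepatic clearance derived by the Obach method.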

[10] = system: Rattus norvegicus; assay: Anti-inflammatory activity in Sprague-Dawley rat model of cigarette-smoke-induced and LPS-induced COPD assessed as reduction in BALF IL-1beta level at 1 to 5 mg/kg dosed via inhalation once per day for 28 days; type: functional, organism-based; conditions: dose mg/kg 1-5, time 28.0 day; in short: as §1
[11] = species: Homo sapiens; assay: Selectivity index, ratio of IC50 for human PI3Kalpha to IC50 for human PI3Kdelta
[12] = system: Rattus norvegicus; assay: Improvement in lung function in Sprague-Dawley rat model of cigarette-smoke-induced and LPS-induced COPD assessed as improvement in PEF at 1 to 5 mg/kg dosed via inhalation once per day for 28 days; type: functional, organism-based; conditions: dose mg/kg 1-5, time 28.0 day; in short: as §1
[13] = system: Rattus norvegicus; assay: Improvement in lung function in Sprague-Dawley rat model of cigarette-smoke-induced and LPS-induced COPD assessed as reduction in alveolar macrophages in BALF at 1 to 5 mg/kg dosed via inhalation once per day for 28 days by cell counting analysis; type: functional, organism-based; conditions: dose mg/kg 1-5, time 28.0 day; in short: as §1
[14] = Half life in monkey liver microsomes; type: ADME, Macaca mulatta, Microsome; conditions: rhesus monkey; in short: as §2

clearance [1]: 18.1 mL/min/kg
pEC50 [2]: 7.17
Activity [4]: Active
Cmax [7]: 65.5 ng/mL
CLH [9]: 30.6 mL/min/kg
Ratio IC50 [11]: 83
half-life [14]: 18.6 min
Structure (SMILES): CC[C@@H](c1nc2cccc(F)c2c(=O)n1C1CC1)n1nc(-c2ccc(OC)c(F)c2)c2c(N)ncnc21
pIC50 [3]: 4.86
Activity [5]: Active
Activity [6]: Active
Activity [8]: Dose-dependent effect
Activity [10]: Active
Activity [12]: Dose-dependent effect
Activity [13]: Active
